One test deals with Streptococcus pneumoniae. The experiment in a line: Antibacterial activity against Streptococcus pneumoniae R6 after overnight incubation by microbroth dilution assay. The class given is functional. The procedure, abridged:
(§1)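 CLSI M7A7 microbroth dilution in Mueller-Hinton broth; S. pneumoniae broth given 5% lysed horse blood. DMSO stocks of 10 mg/mL; twofold dilutions to final 200–0.0125 µg/mL. Mid-log inoculum (OD600 0.5) diluted to final OD600 0.0005 (~10^5 CFU/mL). Overnight at 37°C; MIC is the lowest concentration inhibiting 90% of visible growth.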

Test [1] has as its system Bacillus anthracis. The experiment in a line: Inhibition of RNA synthesis in Bacillus anthracis sterne assessed as Inhibition of [3H]uracil incorporation into RNA incubated for 15 mins prior to [3H]uracil addition measured after 30 mins by scintillation counting. The class given is functional, organism-based.
The test system of another test is Bacillus subtilis. Briefly: Antibacterial activity against Bacillus subtilis ATCC 23857 after overnight incubation by microbroth dilution assay. In kind it is functional. The procedure, abridged:
as §1

Test [2] relates to Staphylococcus aureus subsp. aureus RN4220. The experiment in a line: Inhibition of PlsY in Staphylococcus aureus RN4220 harboring gpsA mutant assessed as Fab4-mediated fatty acid chain elongation measured as 17C fatty acid level at 50 uM after 2.5 hrs by mass spectrophotometry. The arrangement: scale not given: the % may be the effect or the level left. The procedure, abridged: (§2)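 RN4220 grown in Luria-Bertani broth at 37°C with 225 rpm shaking to OD600 0.5. 50 mL cultures treated for 2.5 h alongside a DMSO control. Lipids extracted by Bligh–Dyer and fatty acids analyzed by gas chromatography. Weight percent, mean of duplicates; not detected means <1%.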

Test [3] has the same test system. Briefly: Inhibition of PlsY in Staphylococcus aureus RN4220 harboring gpsA mutant assessed as Fab4-mediated fatty acid chain elongation measured as 20C fatty acid level at 50 uM after 2.5 hrs by mass spectrophotometry. The arrangement: scale not given: the % may be the effect or the level left. An outline of the steps:
as §2

The test system is the same in test [4]. Briefly: Inhibition of PlsY in Staphylococcus aureus RN4220 harboring gpsA mutant assessed as Fab4-mediated fatty acid chain elongation measured as 15C fatty acid level at 50 uM after 2.5 hrs by mass spectrophotometry. Also on record: scale not given: the % may be the effect or the level left. The procedure, abridged:
as §2

Test [5] has the same test system. Briefly: Inhibition of PlsY-mediated lipid synthesis in Staphylococcus aureus RN4220 harboring gpsA mutant assessed as inhibition of [14C]acetate incorporation into fatty acid incubated for 15 mins prior to [14C]acetate addition measured after 30 mins by scintillation counting. An outline of the steps:
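Mid-log S. aureus RN4220 (OD600 0.5) split into 10 mL aliquots. Compound or DMSO added for 15 min, then 10 µCi [14C]acetate for 30 min. Cells PBS-washed, lipids extracted by Bligh–Dyer, scintillation counted and normalized to OD600. Duplicates, mean with standard error.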

The next test has as its system Staphylococcus aureus. Briefly: Inhibition of RNA synthesis in Staphylococcus aureus RN4220 harboring gpsA mutant assessed as inhibition of [3H]uracil incorporation into RNA at 50 uM incubated for 15 mins before [3H]uracil addition measured after 30 mins by scintillation counting. The class given is functional, organism-based. An outline of the steps: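 RN4220 at OD600 0.5 in 10 mL aliquots, 15 min with compound. Then 30 min with 10 µCi label: 3H amino acid mix (protein), [3H]thymidine (DNA) or [3H]uracil (stable RNA). Cells collected on 0.45 µm filters, counted, OD600-normalized and expressed relative to untreated cells. Duplicates, mean with standard error.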

Test [6] concerns Staphylococcus aureus subsp. aureus RN4220. Briefly: Inhibition of PlsY in Staphylococcus aureus RN4220 harboring gpsA mutant assessed as Fab4-mediated fatty acid chain elongation measured as 21C fatty acid level at 50 uM after 2.5 hrs by mass spectrophotometry. Also on record: scale not given: the % may be the effect or the level left. An outline of the steps:
as §2

The test system is the same in test [7]. The experiment in a line: Inhibition of PlsY in Staphylococcus aureus RN4220 harboring gpsA mutant assessed as Fab4-mediated fatty acid chain elongation measured as 19C fatty acid level at 50 uM after 2.5 hrs by mass spectrophotometry. The arrangement: scale not given: the % may be the effect or the level left. The procedure, abridged:
as §2

The subject of the next test is Enterococcus faecalis. The experiment in a line: Antibacterial activity against Enterococcus faecalis ATCC 33186 after overnight incubation by microbroth dilution assay. The class given is functional. An outline of the steps: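 CLSI microbroth dilution in Mueller-Hinton broth; compounds dissolved in DMSO, twofold serial dilutions giving final 200–0.0125 µg/mL. Inoculum from single colony grown at 37°C to mid-log (OD600 0.5), diluted to final OD600 0.0005 (~10^5 CFU/mL). Incubated overnight at 37°C; MIC = lowest concentration inhibiting 90% of visible growth.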

Test [8] relates to Staphylococcus aureus subsp. aureus RN4220. The experiment in a line: Inhibition of PlsY in Staphylococcus aureus RN4220 harboring gpsA mutant assessed as 36C phophotidylglycerol formation at 50 uM after 2.5 hrs by mass spectrophotometry. The procedure, abridged:
(§3)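 RN4220 grown in Luria-Bertani broth at 37°C to OD600 0.5. 50 mL aliquots treated for 2.5 h alongside a DMSO control. Cells PBS-washed, lipids extracted by Bligh–Dyer. Phosphatidylglycerol molecular species distribution determined by mass spectrometry.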

Test [9] shares this test system. The experiment in a line: Inhibition of PlsY in Staphylococcus aureus RN4220 harboring gpsA mutant assessed as 35C phophotidylglycerol formation at 50 uM after 2.5 hrs by mass spectrophotometry. The procedure, abridged:
as §3

Test [10] relates to Bacillus anthracis. The experiment in a line: Inhibition of protein synthesis in Bacillus anthracis sterne assessed as Inhibition of [3H]amino acid incorporation into protein incubated for 15 mins prior to [3H]amino acid addition measured after 30 mins by scintillation counting. In kind it is functional, organism-based.
In test [11] the test system is Staphylococcus aureus subsp. aureus RN4220. Briefly: Inhibition of PlsY in Staphylococcus aureus RN4220 harboring gpsA mutant assessed as Fab4-mediated fatty acid chain elongation measured as 21C fatty acid level at 25 uM after 2.5 hrs by mass spectrophotometry. The arrangement: scale not given: the % may be the effect or the level left. An outline of the steps: as §2

This is an account of results in ChEMBL document CHEMBL2086264.

In brackets after ≈: the same amount, converted by molar mass. Activity calls are given as the source filed them. The rule behind the calls is not given here. Some results are limits rather than exact numbers.

Turning to `O=C(CCCCCCCc1ccccc1)NS(=O)(=O)Oc1ccccc1`, the MIC90 in the test on Streptococcus pneumoniae was 100 µg/mL (≈ 266 µM); in the test on Bacillus subtilis, more than 200 µg/mL; against Enterococcus faecalis, 100 µg/mL (≈ 266 µM). For the same compound, the inhibition entry (in the test with Bacillus anthracis [1]; in test [8]; in test [9]; with Bacillus anthracis [10]) was “Active” in each case. The Activity in [2] turned out to be 8%; in [3], 13%; in test [4], 32%; in test [6] it was 14%; in [7], 14%; in test [11], 12%. Moreover, in [5], the inhibition entry was “Dose-dependent effect”. In the test on Staphylococcus aureus, the inhibition entry was “inactive”.
